Measurements from ChEMBL document CHEMBL1142529.
One block for each compound: values may come before it.

How the values were obtained:
[1] = molecular target: T1, Quinolone resistance protein NorA (Staphylococcus aureus) (UniProt P0A0J7); assay: Inhibition of NorA efflux pump in Staphylococcus aureus 1199 assessed as fold reduction of ciprofloxacin MIC at 25 ug/ml
T1 sequence (whole entry): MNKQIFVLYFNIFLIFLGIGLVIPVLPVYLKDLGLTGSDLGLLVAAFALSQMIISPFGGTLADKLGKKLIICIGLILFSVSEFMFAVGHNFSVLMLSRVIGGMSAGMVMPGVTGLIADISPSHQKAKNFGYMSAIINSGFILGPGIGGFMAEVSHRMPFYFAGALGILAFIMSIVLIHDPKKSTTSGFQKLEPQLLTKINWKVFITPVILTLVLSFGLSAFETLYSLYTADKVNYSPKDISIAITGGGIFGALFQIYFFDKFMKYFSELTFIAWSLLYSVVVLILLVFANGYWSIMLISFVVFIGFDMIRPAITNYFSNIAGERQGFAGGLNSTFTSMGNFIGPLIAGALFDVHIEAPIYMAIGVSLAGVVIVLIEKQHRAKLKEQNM
Method in brief: (§1)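 Broth checkerboard synergy in Mueller–Hinton broth with twofold serial dilutions. Each candidate EPI was run at seven concentrations (100–1.56 µg/mL) against ciprofloxacin at 10 concentrations (16–0.03 µg/mL). Incubation was 18 h at 37 °C, and growth was scored visually. The fold drop in ciprofloxacin MIC was read at the stated EPI concentration.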

[2] = molecular target: T1, Quinolone resistance protein NorA (Staphylococcus aureus); assay: Inhibition of NorA efflux pump in Staphylococcus aureus 1199B assessed as fold reduction of ciprofloxacin MIC at 25 ug/ml; method in brief: as §1
[3] = molecular target: T1, Quinolone resistance protein NorA (Staphylococcus aureus); assay: Inhibition of NorA efflux pump in Staphylococcus aureus 1199 assessed as fold reduction of ciprofloxacin MIC at 12.5 ug/ml; method in brief: as §1
[4] = molecular target: T1, Quinolone resistance protein NorA (Staphylococcus aureus); assay: Inhibition of NorA efflux pump in Staphylococcus aureus 1199B assessed as fold reduction of ciprofloxacin MIC at 12.5 ug/ml; method in brief: as §1
[5] = molecular target: T1, Quinolone resistance protein NorA (Staphylococcus aureus); assay: Inhibition of NorA efflux pump in Staphylococcus aureus 1199B assessed as fold reduction of ciprofloxacin MIC at >100 ug/ml
[6] = molecular target: T1, Quinolone resistance protein NorA (Staphylococcus aureus); assay: Inhibition of NorA efflux pump in Staphylococcus aureus 1199 assessed as fold reduction of ciprofloxacin MIC at >100 ug/ml; method in brief: as §1
[7] = molecular target: T1, Quinolone resistance protein NorA (Staphylococcus aureus); assay: Inhibition of NorA efflux pump in Staphylococcus aureus 1199B assessed as fold reduction of ciprofloxacin MIC at 6.25 ug/ml; method in brief: as §1
[8] = molecular target: T1, Quinolone resistance protein NorA (Staphylococcus aureus); assay: Inhibition of NorA efflux pump in Staphylococcus aureus 1199 assessed as fold reduction of ciprofloxacin MIC at 1.5 ug/ml; method in brief: as §1
[9] = molecular target: T1, Quinolone resistance protein NorA (Staphylococcus aureus); assay: Inhibition of NorA efflux pump in Staphylococcus aureus 1199 assessed as fold reduction of ciprofloxacin MIC at 6.25 ug/ml; method in brief: as §1
[10] = molecular target: T1, Quinolone resistance protein NorA (Staphylococcus aureus); assay: Inhibition of NorA efflux pump in Staphylococcus aureus 1199B assessed as fold reduction of ciprofloxacin MIC at 1.5 ug/ml; method in brief: as §1
[11] = molecular target: T1, Quinolone resistance protein NorA (Staphylococcus aureus); assay: Inhibition of NorA efflux pump in Staphylococcus aureus 1199B assessed as fold reduction of ciprofloxacin MIC at 3.12 ug/ml; method in brief: as §1
[12] = molecular target: T1, Quinolone resistance protein NorA (Staphylococcus aureus); assay: Inhibition of NorA efflux pump in Staphylococcus aureus 1199 assessed as fold reduction of ciprofloxacin MIC at 3.12 ug/ml; method in brief: as §1
[13] = molecular target: T1, Quinolone resistance protein NorA (Staphylococcus aureus); assay: Inhibition of NorA efflux pump in Staphylococcus aureus 1199 assessed as fold reduction of ciprofloxacin MIC at 100 ug/ml; method in brief: as §1
[14] = molecular target: T1, Quinolone resistance protein NorA (Staphylococcus aureus); assay: Inhibition of NorA efflux pump in Staphylococcus aureus 1199B assessed as fold reduction of ciprofloxacin MIC at 100 ug/ml; method in brief: as §1

SMILES: CCN(CC)C(=O)/C=C/C=C/c1ccc2c(c1)OCO2
fold change (FC) [1]: 0
fold change (FC) [2]: 2

SMILES: O=C(/C=C/C=C/c1ccc2c(c1)OCO2)Nc1cccc(CO)c1
fold change (FC) [1]: 0
fold change (FC) [2]: 2

SMILES: CCCNC(=O)/C=C/C=C/c1ccc2c(c1)OCO2
fold change (FC) [5]: 0
fold change (FC) [6]: 0

SMILES: N#Cc1cccc(NC(=O)/C=C/C=C/c2ccc3c(c2)OCO3)c1
fold change (FC) [7]: 4
fold change (FC) [8]: 0
fold change (FC) [9]: 0
fold change (FC) [10]: 2

SMILES: N#Cc1ccc(NC(=O)/C=C/C=C/c2ccc3c(c2)OCO3)cc1
fold change (FC) [1]: 0
fold change (FC) [2]: 2

SMILES: O=C(CCCCc1ccc2c(c1)OCO2)Nc1ccc(C(=O)Nc2ccccc2)cc1
fold change (FC) [5]: 0
fold change (FC) [6]: 0

SMILES: CC(C)c1cc2c(c(O)c1O)[C@@]1(C(=O)O)CCCC(C)(C)[C@@H]1CC2
fold change (FC) [1]: 2
fold change (FC) [2]: 2

SMILES: CC[C@H](CO)NC(=O)/C=C/C=C/c1ccc2c(c1)OCO2
fold change (FC) [5]: 0
fold change (FC) [6]: 0

SMILES: Cc1ccccc1NC(=O)/C=C/C=C/c1ccc2c(c1)OCO2
fold change (FC) [5]: 0
fold change (FC) [6]: 0

SMILES: CC(C)CNC(=O)CCCCc1ccc2c(c1)OCO2
fold change (FC) [5]: 0
fold change (FC) [6]: 0

SMILES: N#Cc1cccc(NC(=O)CCCCc2ccc3c(c2)OCO3)c1
fold change (FC) [5]: 0
fold change (FC) [6]: 0

SMILES: CC(=O)Nc1ccccc1NC(=O)/C=C/C=C/c1ccc2c(c1)OCO2
fold change (FC) [7]: 2
fold change (FC) [9]: 0
fold change (FC) [1]: 2
fold change (FC) [2]: 4

SMILES: O=C(/C=C/C=C/c1ccc2c(c1)OCO2)Nc1ccccc1
fold change (FC) [3]: 2
fold change (FC) [4]: 2

SMILES: O=C(/C=C/C=C/c1ccc2c(c1)OCO2)Nc1ccc2ncsc2c1
fold change (FC) [11]: 2
fold change (FC) [12]: 0

SMILES: CC(C)NC(=O)/C=C/C=C/c1ccc2c(c1)OCO2
fold change (FC) [1]: 0
fold change (FC) [2]: 2

Further lines, results first:

fold change (FC) [1]: 0
fold change (FC) [2]: 2
SMILES: O=C(/C=C/C=C/c1ccc2c(c1)OCO2)Nc1ccccc1CO

fold change (FC) [3]: 0
fold change (FC) [4]: 2
SMILES: O=C(/C=C/C=C/c1ccc2c(c1)OCO2)NCC(O)c1ccccc1 (stereo not given)

fold change (FC) [5]: 0
fold change (FC) [6]: 0
SMILES: N#CCc1ccccc1NC(=O)/C=C/C=C/c1ccc2c(c1)OCO2

fold change (FC) [5]: 0
fold change (FC) [6]: 0
SMILES: COc1ccc(NC(=O)/C=C/C=C/c2ccc3c(c2)OCO3)cc1

fold change (FC) [11]: 2
fold change (FC) [1]: 0
fold change (FC) [12]: 0
fold change (FC) [2]: 4
SMILES: O=C(/C=C/C=C/c1ccc2c(c1)OCO2)Nc1ccc(C(=O)Nc2ccccc2)cc1

fold change (FC) [7]: 2
fold change (FC) [9]: 2
SMILES: O=C(/C=C/C=C/c1ccc2c(c1)OCO2)Nc1nc2ccccc2s1

fold change (FC) [5]: 0
fold change (FC) [6]: 0
SMILES: O=C(/C=C/C=C/c1ccc2c(c1)OCO2)N1CCOCC1

fold change (FC) [13]: 0
fold change (FC) [14]: 0
SMILES: CCCCNC(=O)/C=C/C=C/c1ccc2c(c1)OCO2

fold change (FC) [1]: 0
fold change (FC) [2]: 2
SMILES: CC(C)CNC(=O)/C=C/C=C/c1ccc2c(c1)OCO2

fold change (FC) [1]: 0
fold change (FC) [2]: 2
SMILES: CN1CCN(C(=O)/C=C/C=C/c2ccc3c(c2)OCO3)CC1

fold change (FC) [1]: 0
fold change (FC) [2]: 2
SMILES: NC(=O)c1ccc(NC(=O)/C=C/C=C/c2ccc3c(c2)OCO3)cc1

fold change (FC) [1]: 0
fold change (FC) [2]: 2
SMILES: CC[C@@H](CO)NC(=O)/C=C/C=C/c1ccc2c(c1)OCO2

fold change (FC) [7]: 2
fold change (FC) [9]: 0
fold change (FC) [1]: 2
fold change (FC) [2]: 4
SMILES: CC(=O)Nc1ccc(NC(=O)/C=C/C=C/c2ccc3c(c2)OCO3)cc1

fold change (FC) [11]: 2
fold change (FC) [12]: 0
SMILES: O=C(/C=C/C=C/c1ccc2c(c1)OCO2)Nc1ccc(NC(=O)c2ccccc2)cc1

fold change (FC) [1]: 2
fold change (FC) [2]: 4
SMILES: COC(=O)[C@H]1[C@H]2C[C@@H]3c4[nH]c5cc(OC)ccc5c4CCN3C[C@H]2C[C@@H](OC(=O)c2cc(OC)c(OC)c(OC)c2)[C@@H]1OC

fold change (FC) [1]: 0
fold change (FC) [2]: 2
SMILES: N#CCc1ccc(NC(=O)/C=C/C=C/c2ccc3c(c2)OCO3)cc1

fold change (FC) [1]: 2
fold change (FC) [2]: 2
SMILES: CC(C)N(C(=O)/C=C/C=C/c1ccc2c(c1)OCO2)C(C)C

fold change (FC) [7]: 2
fold change (FC) [9]: 0
SMILES: O=C(/C=C/C=C/c1ccc2c(c1)OCO2)Nc1ccc(CO)cc1

fold change (FC) [3]: 2
fold change (FC) [7]: 2
fold change (FC) [9]: 0
fold change (FC) [4]: 4
SMILES: CC(=O)Nc1cccc(NC(=O)/C=C/C=C/c2ccc3c(c2)OCO3)c1

fold change (FC) [5]: 0
fold change (FC) [6]: 0
SMILES: O=C(/C=C/C=C/c1ccc2c(c1)OCO2)Nc1ccc2c(c1)OCO2
